# An excerpt weighted towards active compounds, which were near 1.8% of everything screened.
# PG9 binder = binders of HIV-1 gp120 antibody PG9, primary screen, biochemical, TR-FRET; HIV-1 gp120 / PG9 antibody interaction; TR-FRET gp120-PG9 antibody binding; inhibition, % at 6.7 µM; 360,000 compounds, 0.43% hits; in the data active means inhibition above about 8.5%
# Tb MetRS inh = T. brucei MetRS inhibitors, primary screen, biochemical, luminescence; 360,000 compounds, 0.4% hits; methionyl-tRNA synthetase (Trypanosoma brucei brucei); inhibition, % at 11.9 µM; AID 624268, 2012; purified T. brucei MetRS, ATP depletion, Kinase-Glo luminescence;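 active means inhibition above a per-plate cutoff of the control wells' mean inhibition plus 3 SD, cut at about 5.5% in these data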
#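 Assay system: T. brucei methionyl-tRNA synthetase, purified | Medium: HEPES buffer with MgCl2, KCl, DTT, spermine, BSA, pyrophosphatase | Compound: 11.9 µM single point | Incubation: 15 min enzyme-compound preincubation, 2 h reaction, 10 min detection, 25 °C | Measured by: Kinase-Glo luciferase luminescence reporting remaining unconsumed ATP | Measure: % inhibition normalized to control-well medians | Replication: Singlicate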
# Rev-erbA mod = modulators of Rev-erb alpha DNA binding, primary screen, biochemical, FITC-DNA, fluorescence polarization, uHTS. activity, % at 10 µM. AID 1259318, 2017. Rev-erbα–FITC-DNA binding, 90 min. 370,000 compounds, 0.79% hits;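 active means activity above about 14%, limit read from the data; passing the limit was not always enough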
# Target sequence (P20393 whole entry, looked up): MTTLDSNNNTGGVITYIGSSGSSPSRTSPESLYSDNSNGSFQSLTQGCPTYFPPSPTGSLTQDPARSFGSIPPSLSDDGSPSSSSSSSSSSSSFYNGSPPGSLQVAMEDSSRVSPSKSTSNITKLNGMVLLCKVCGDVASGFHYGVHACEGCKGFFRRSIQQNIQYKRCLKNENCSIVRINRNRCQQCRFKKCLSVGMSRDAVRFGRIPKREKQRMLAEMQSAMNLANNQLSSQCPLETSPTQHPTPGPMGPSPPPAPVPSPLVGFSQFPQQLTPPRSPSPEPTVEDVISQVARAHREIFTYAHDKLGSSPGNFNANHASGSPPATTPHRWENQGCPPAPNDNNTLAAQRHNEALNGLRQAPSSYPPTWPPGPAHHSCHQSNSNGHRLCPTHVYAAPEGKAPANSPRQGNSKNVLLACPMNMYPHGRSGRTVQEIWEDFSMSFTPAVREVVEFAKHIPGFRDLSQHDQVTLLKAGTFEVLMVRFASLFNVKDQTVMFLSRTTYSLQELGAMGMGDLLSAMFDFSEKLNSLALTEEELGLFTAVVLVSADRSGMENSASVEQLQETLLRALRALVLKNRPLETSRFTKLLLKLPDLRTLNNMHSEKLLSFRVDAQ
# Rin1-Abl PPI inh = inhibitors of Rin1-Abl protein binding, primary screen, biochemical, TR-FRET. inhibition, % at 7.35 µM. 360,000 compounds, 0.4% hits. AID 588664, 2011; in the data active means inhibition above about 5%, passing the limit was not always enough
# Tb MetRS conf = T. brucei MetRS inhibitors, confirmation, biochemical, luminescence | inhibition, % at 11.9 µM | 1,400 compounds, 93% hits | AID 624412, 2012 | T. brucei MetRS enzyme, luminescence (ATP depletion) | shares compounds with Tb MetRS inh; in the data active means inhibition above about 7%
# Jurkat cytotox = Jurkat T cell cytotoxicity, cytotoxicity control for T. brucei MetRS inhibitor project, luminescence, high throughput. Jurkat cells viability, ATP luminescence. AID 624413, 2012. 1,400 compounds, 12% hits. inhibition, % at 8.3 µM. shares compounds with Tb MetRS inh; in the data active means inhibition above about 15%
# TbMetRS FP orth = T. brucei MetRS inhibitors, orthogonal assay for T. brucei MetRS inhibitor project, biochemical, fluorescence polarization. shares compounds with Tb MetRS inh. AID 651607, 2012. 1,400 compounds, 44% hits. purified T. brucei MetRS. inhibition, % at 11.9 µM; in the data active means inhibition above about 17%
# A number is an active result; - = inactive; . = not tested or not shown.
SMILES,PG9 binder,Tb MetRS inh,Rev-erbA mod,Rin1-Abl PPI inh,Tb MetRS conf,Jurkat cytotox,TbMetRS FP orth
Cc1ccc(NC(=O)/C=N/OCC(=O)NCc2ccccc2Cl)cc1,-,16.3,-,-,29.3,-,-
C#Cc1ccc([C@H]2C=C(C(=O)NCc3nc4ccccc4[nH]3)O[C@@H](OCc3ccc(CO)cc3)C2)cc1,-,32,-,-,85,-,68
COc1ccc(-c2oc(=O)c3cc(OC)c(OC)cc3c2C#CCCCO)cc1,-,-,-,-,.,.,.
O=[N+]([O-])c1ccc(NC(=S)NCCc2ccc(Cl)cc2)cc1,-,6.9,-,-,13,36,47
CN1C(=O)c2cc(NC(=O)Nc3ccccc3)ccc2OC[C@H]2O[C@@H](CC(=O)NCC(F)(F)F)CC[C@@H]21,.,.,-,.,.,.,.
O=C(NCc1nc2ccccc2[nH]1)C1=C[C@H](c2ccc(Br)cc2)C[C@H](OCc2ccc(CO)cc2)O1,-,66,-,-,98,-,75
O=[N+]([O-])c1ccc(OCc2cnc(Cl)s2)c([N+](=O)[O-])c1,-,6.7,-,-,17.7,-,-
Cc1cc(C(=O)NC(C)C2CC2)c(Cl)cc1Cl (configuration not stated),-,-,-,-,.,.,.
COc1ccc(CCn2c3c(c(=O)[nH]c2=O)C(NC(=O)c2cccs2)(C(F)(F)F)C(=O)N3)cc1OC (configuration not stated),-,-,-,-,.,.,.
C=CCN1C[C@H](COC(=O)CSc2ccccc2)Oc2cccc(F)c2S1(=O)=O,-,.,-,.,.,.,.
COC(=O)[C@]12C[C@H](CC(=O)N3CCN(C(=O)C4CC4)CC3)C(=O)N(Cc3ccc(Cl)cc3Cl)C1=C[C@H](C(C)(C)C)O[C@@H]2C,.,.,-,.,.,.,.
Cn1nnnc1SCc1cccc2ccccc12,-,-,-,-,.,.,.
COc1cc(CN2CCc3c([nH]c4ccccc34)C2)cc(OC)c1,-,-,-,-,.,.,.
OC1(c2cccc(C(F)(F)F)c2)CCN(c2ncnc3c2[nH]c2ccc(F)cc23)CC1,-,12,-,-,24,34,-
CN(CC(=O)Nc1ccc(Cl)c(C(F)(F)F)c1)C(=O)c1ccc2c(c1)NC(=O)CS2,-,6.6,-,-,16.5,-,-
O=C1CC(N(CCc2ccccc2)C(=S)Nc2ccccc2)C(=O)N1c1ccc(Br)cc1 (configuration not stated),-,96.6,-,-,98.8,-,129.7
CCS(=O)(=O)NC(=O)C1(C)CCN1C(=O)Cc1ccc(Cl)cc1Cl (configuration not stated),-,-,-,-,.,.,.
COC(=O)C1=C(C)N(C)C(=NCc2ccc3c(c2)OCO3)NC1c1cccc(F)c1 (configuration not stated),-,.,-,.,.,.,.
COc1ccc(CNC(=O)CSc2nnc3c(n2)[nH]c2ccc(C)cc23)cc1,-,33.5,-,-,82.2,-,55.1
CCc1ccc(-c2cc(C(=O)NN3CCOCC3)c3ccccc3n2)s1,-,-,-,-,.,.,.
Cc1cc(C)cc(NC(=O)CCCSc2nc3ccccc3[nH]2)c1,-,11,-,-,22,-,-
CCc1ccc(C(=O)NNc2cc(Cl)cc(Cl)c2)cc1,-,15,-,-,39,-,19
COc1ccccc1CN1CCc2c([nH]c3ccccc23)C1,-,15.7,-,-,31.4,-,-
O=C(NCCNc1ccnc2cc(Cl)ccc12)c1ccccc1F,-,8.7,-,-,13,47,-
O=C(NCc1nc2ccccc2[nH]1)C1=C[C@@H](c2csc3ccccc23)C[C@@H](OCCCCO)O1,-,72,-,-,101,-,77
Cc1[nH]c2ccc(F)cc2c(=O)c1SC(F)(F)C(F)C(F)(F)F (configuration not stated),-,13,-,-,20,-,-
CCOC(=O)C1=C(C)NC(=S)N(C(C)=O)C1c1ccc(OC)c(OC)c1 (configuration not stated),-,-,-,-,.,.,.
CC1(C)C=C2C(N(CC3CC3)C(=N)N2C(=O)OCc2ccccc2)n2c(=O)n(-c3ccccc3)c(=O)n21 (configuration not stated),.,.,-,.,.,.,.
